≈ marks a conversion by molar mass, not a printed value.
Tests used:
Assay type in all cases: functional
Enterococcus faecalis [1] = test: Antimicrobial activity against vancomycin B-resistant Enterococcus faecalis TX2484 isolate by agar dilution method
Method in brief: (§1)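 Agar dilution MIC on Mueller-Hinton agar II per CLSI, standard inoculum 10⁴ CFU/spot; drug dissolved in 9.9% glacial acetic acid plus 1% DMSO. Control strains E. faecalis ATCC 29212, S. aureus ATCC 29213, E. coli 25922.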

Enterococcus faecalis [2] = test: Antimicrobial activity against beta-lactamase producing Enterococcus faecalis TX5070 isolate by agar dilution method
Method in brief: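 Starting inoculum was 10⁴ CFU/spot, and E. faecalis ATCC 29212 served as control. Drug was diluted in 9.9% glacial acetic acid plus 1% DMSO.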

Enterococcus faecalis [3] = test: Antimicrobial activity against beta-lactamase producing Enterococcus faecalis TX0630 isolate by agar dilution method; method in brief: as §1
Enterococcus faecalis [4] = test: Antimicrobial activity against vancomycin A-resistant Enterococcus faecalis TX2784 isolate by agar dilution method; method in brief: as §1
Enterococcus faecalis [5] = test: Bactericidal activity against vancomycin A-resistant Enterococcus faecalis TX2784 isolate assessed as decrease in viable count after 24 hrs
Method in brief: (§2)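 Time-kill in 20 ml BHI broth, starting inoculum 10⁷ CFU/ml from overnight culture. Viable counts at 0, 4 and 24 h by plating on BHI agar after centrifuging 1-ml samples and resuspending in 0.9% saline to remove carryover. Detection limit 10 CFU/ml. Bactericidal = ≥3-log₁₀ CFU/ml drop over 0–24 h. Two to four runs per strain.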

Enterococcus faecalis [6] = test: Antimicrobial activity against Enterococcus faecalis TX0645 isolate at 10^4 CFU/spot; method in brief: as §1
Enterococcus faecalis [7] = test: Antimicrobial activity against beta-lactamase producing vancomycin-resistant Enterococcus faecalis TX0921 isolate at 10^4 CFU/spot; method in brief: as §1
Enterococcus faecalis [8] = test: Bactericidal activity against vancomycin B-resistant Enterococcus faecalis TX2484 isolate assessed as decrease in viable count after 24 hrs; method in brief: as §2
Enterococcus faecalis [9] = test: Antimicrobial activity against beta-lactamase producing Enterococcus faecalis TX0630 isolate at 10^4 CFU/spot
Method in brief: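 Agar dilution MIC on Mueller-Hinton agar II following CLSI recommendations, with a standard inoculum of 10⁴ CFU/spot. Drug was diluted in 9.9% glacial acetic acid plus 1% DMSO. Control strains were E. faecalis ATCC 29212, S. aureus ATCC 29213 and E. coli 25922. Isolates were recovered from −80°C frozen stocks.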

Enterococcus faecalis [10] = test: Antimicrobial activity against beta-lactamase producing vancomycin-resistant Enterococcus faecalis TX0638 isolate at 10^4 CFU/spot; method in brief: as §1
Enterococcus faecalis [11] = test: Antimicrobial activity against beta-lactamase producing vancomycin-resistant Enterococcus faecalis TX0614 isolate at 10^7 […]
Method in brief: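 High-inoculum MIC by broth dilution in Mueller-Hinton broth at 10⁷ CFU/ml (per ml in broth, not per spot).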

Enterococcus faecalis [12] = test: Antimicrobial activity against beta-lactamase producing vancomycin-resistant Enterococcus faecalis isolates by agar dilution method; method in brief: as §1
Enterococcus faecalis [13] = test: Antimicrobial activity against beta-lactamase producing vancomycin-resistant Enterococcus faecalis TX0614 isolate at 10^4 CFU/spot; method in brief: as §1

| SMILES | MIC (Enterococcus faecalis [1]) [µg/mL] | MIC (Enterococcus faecalis [2]) [µg/mL] | MIC (Enterococcus faecalis [3]) [µg/mL] | MIC (Enterococcus faecalis [4]) [µg/mL] | log10CFU/ml (Enterococcus faecalis [5]) | MIC (Enterococcus faecalis [6]) [µg/mL] | MIC (Enterococcus faecalis [7]) [µg/mL] | log10CFU/ml (Enterococcus faecalis [8]) | MIC (Enterococcus faecalis [9]) [µg/mL] | MIC (Enterococcus faecalis [10]) [µg/mL] | MIC (Enterococcus faecalis [11]) [µg/mL] | MIC50 (Enterococcus faecalis [12]) [µg/mL] | MIC90 (Enterococcus faecalis [12]) [µg/mL] | MIC (Enterococcus faecalis [13]) [µg/mL] |
| --- | --- | --- | --- | --- | --- | --- | --- | --- | --- | --- | --- | --- | --- | --- |
| CN[C@H](CC(C)C)C(=O)N[C@H]1C(=O)N[C@@H](CC(N)=O)C(=O)N[C@H]2C(=O)N[C@H]3C(=O)N[C@H](C(=O)N[C@H](C(=O)O)c4cc(O)cc(O)c4-c4cc3ccc4O)[C@H](O)c3ccc(c(Cl)c3)Oc3cc2cc(c3O[C@@H]2O[C@H](CO)[C@@H](O)[C@H](O)[C@H]2O[C@H]2C[C@](C)(N)[C@H](O)[C@H](C)O2)Oc2ccc(cc2Cl)[C@H]1O [VANCOMYCIN] | > 256 | 8 (≈ 5.52 µM) | 0.5 (≈ 0.345 µM) | > 256 |  |  |  |  |  |  |  |  |  |  |
| CC1(C)S[C@@H]2[C@H](NC(=O)[C@H](N)c3ccccc3)C(=O)N2[C@H]1C(=O)O [AMPICILLIN] | 0.5 (≈ 1.43 µM) |  | 1 (≈ 2.86 µM) | 0.5 (≈ 1.43 µM) |  |  |  |  |  |  |  |  |  |  |
| Nc1nc(/C(=N/O)C(=O)N[C@@H]2C(=O)N3C(C(=O)O)=C(/C=C4\CCN([C@@H]5CCNC5)C4=O)CS[C@H]23)ns1 [CEFTOBIPROLE] | 0.5 (≈ 0.935 µM) | 0.125 (≈ 0.234 µM) | 0.25 (≈ 0.468 µM) | 0.25 (≈ 0.468 µM) | >3 | 0.25 (≈ 0.468 µM) | 0.25 (≈ 0.468 µM) | >3 | 0.125 (≈ 0.234 µM) | 0.25 (≈ 0.468 µM) | 2 (≈ 3.74 µM) | 0.25 (≈ 0.468 µM) | 1 (≈ 1.87 µM) | 1 (≈ 1.87 µM) |

Reference: ChEMBL document CHEMBL1145496 (Antimicrob Agents Chemother, 2007)
